This is an account of results in BindingDB's records for doi:10.1039/c1md00059d (Centre National De La Recherche Scientifique, 2011).

The experiment has as its target T1, Vitamin D3 receptor A (Danio rerio, UniProt Q9PTN2).
T1 sequence (Q9PTN2 whole entry): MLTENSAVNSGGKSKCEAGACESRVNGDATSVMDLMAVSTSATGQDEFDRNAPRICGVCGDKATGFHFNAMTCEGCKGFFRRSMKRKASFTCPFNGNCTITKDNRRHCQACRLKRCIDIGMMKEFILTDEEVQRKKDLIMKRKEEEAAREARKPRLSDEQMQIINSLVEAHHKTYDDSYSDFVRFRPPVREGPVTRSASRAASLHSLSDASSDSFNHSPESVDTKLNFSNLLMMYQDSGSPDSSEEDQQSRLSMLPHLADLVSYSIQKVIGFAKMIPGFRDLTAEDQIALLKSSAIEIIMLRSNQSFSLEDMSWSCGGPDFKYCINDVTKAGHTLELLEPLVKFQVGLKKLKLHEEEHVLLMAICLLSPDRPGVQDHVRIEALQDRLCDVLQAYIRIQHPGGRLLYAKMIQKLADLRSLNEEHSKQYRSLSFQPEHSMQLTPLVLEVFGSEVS
As to the kind of experiment: Agonist activity at zebrafish VDR LBD assessed as binding affinity to TAMRA-labeled SRC-1 peptide by fluorescence anisotropy assay. In short, it runs like this:
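Titrations were run in the presence of ligand, and peptide recruitment was monitored by fluorescence anisotropy to derive kd.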

`C=C1/C(=C\C=C2/CCC[C@]3(C)[C@@H](C(CCCC(C)(C)O)CCCC(C)(C)O)CC[C@@H]23)C[C@H](O)C[C@H]1O`: the “Kd” value turned out to be 3300 nM.
As to `[2H]C([2H])([2H])C(O)(CCC[C@@H](CC#CC(O)(C(F)(F)F)C(F)(F)F)[C@H]1CC[C@H]2/C(=C/C=C3C[C@H](O)C[C@@H](O)C3)CCC[C@]12C)C([2H])([2H])[2H]`, the “Kd” value worked out at 1800 nM.
Regarding `[2H]C([2H])([2H])C(O)(CCC[C@H](CC#CC(O)(C(F)(F)F)C(F)(F)F)[C@H]1CC[C@H]2/C(=C/C=C3C[C@H](O)C[C@@H](O)C3)CCC[C@]12C)C([2H])([2H])[2H]`, the “Kd” value came out at 1800 nM.
